Measurements as given in article PMC6689428 (Biochimica et biophysica acta. Biomembranes, 2019).

Assays:
[1] = tested on: S. aureus USA300; test: Membrane depolarization, DiBAC4; assay type: cell-based, Staphylococcus aureus; conditions: S. aureus USA300, treated at 12.5 μM, DiBAC4(3) fluorescence; Triton X-100 (0.1%) positive control
[2] = tested on: S. aureus USA300 biofilms; test: Disruption of 24 h established biofilms, XTT; assay type: cell-based, Staphylococcus aureus; conditions: 24 h preformed S. aureus USA300 biofilms, 24 h treatment in TSB
In short: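 Exponential-phase TSB culture at 10^5 CFU/mL grew 24 h at 37°C to form biofilms. Plankton was removed with a PBS wash. Biofilms took 10× peptide diluted in fresh TSB for 24 h at 37°C, were washed, then got XTT in TSB for 2 h at 37°C. A450 was blanked on media plus XTT. Growth was expressed as % of untreated biofilm wells.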

[3] = tested on: E. coli ATCC 25922 biofilms; test: Disruption of 24 h established biofilms, XTT; assay type: cell-based, Escherichia coli; conditions: 24 h preformed E. coli ATCC 25922 biofilms
[4] = tested on: S. aureus USA300; test: Membrane permeation, propidium iodide; assay type: cell-based, Staphylococcus aureus; conditions: S. aureus USA300, peptides at 3.12 μM, 10 mM PBS, 37°C, read for 2 h
In short: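 Cells were suspended in 10 mM PBS at final OD600 ~0.1 with propidium iodide and serially diluted 10× peptide. They were held at 37°C shaking at 100 rpm. Fluorescence (ex 584/em 620 nm) was read every 5 min for 2 h. Plots used averages of duplicate experiments.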

[5] = tested on: E. coli ML-35p; test: Outer and inner membrane permeabilization; assay type: cell-based, Escherichia coli; conditions: peptides at 6.25 μM, absorbance for 40 min
In short: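 Cells came from a single colony grown overnight in TSB at 37°C and were washed three times in PBS. They were diluted to ~10^6 CFU/mL in PBS containing 0.3 mg/mL TSB. Peptide was 0 to 12.5 μM, with 30 μM nitrocefin or 2.5 mM ONPG per well. Absorbance at 490 and 420 nm was followed for 40 min at 37°C.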

[6] = tested on: S. aureus USA300; conditions: ref [10]; cited from earlier work
[7] = tested on: E. coli; conditions: ref [50], [10]; cited from earlier work

Compound: CCCCCCCCCC(=O)N[C@@H](Cc1c[nH]c2ccccc12)C(=O)N[C@H](CC(N)=O)C(=O)N[C@@H](CC(=O)O)C(=O)N[C@@H]1C(=O)NCC(=O)N[C@@H](CCCN)C(=O)N[C@@H](CC(=O)O)C(=O)N[C@H](C)C(=O)N[C@@H](CC(=O)O)C(=O)NCC(=O)N[C@H](CO)C(=O)N[C@@H]([C@H](C)CC(=O)O)C(=O)N[C@@H](CC(=O)c2ccccc2N)C(=O)O[C@@H]1C [daptomycin]
- Membrane depolarization [1]: very weak
- Concentration that essentially eliminated biofilms [2]: 6.25 µM

Compound: CO[C@H]1/C=C/O[C@@]2(C)Oc3c(C)c(O)c4c(O)c(cc(O)c4c3C2=O)NC(=O)/C(C)=C\C=C\[C@H](C)[C@H](O)[C@@H](C)[C@@H](O)[C@@H](C)[C@H](OC(C)=O)[C@@H]1C [rifamycin]
- Antibiofilm effect [3]: ineffective

Compound: NC[C@H]1O[C@H](O[C@H]2[C@H](O)[C@@H](O[C@H]3O[C@H](CO)[C@@H](O)[C@H](N)[C@H]3O)[C@H](N)C[C@@H]2N)[C@H](N)C[C@@H]1O [tobramycin]
- Membrane permeation (propidium iodide fluorescence) [4]: unable to damage bacterial membranes

Compound: CN[C@H](CC(C)C)C(=O)N[C@H]1C(=O)N[C@@H](CC(N)=O)C(=O)N[C@H]2C(=O)N[C@H]3C(=O)N[C@H](C(=O)N[C@H](C(=O)O)c4cc(O)cc(O)c4-c4cc3ccc4O)[C@H](O)c3ccc(c(Cl)c3)Oc3cc2cc(c3O[C@@H]2O[C@H](CO)[C@@H](O)[C@H](O)[C@H]2O[C@H]2C[C@](C)(N)[C@H](O)[C@H](C)O2)Oc2ccc(cc2Cl)[C@H]1O [vancomycin]
- Outer membrane permeation (β-lactamase, nitrocefin) [5]: unable to

Compound: GFKRlVQRlKDFlRKLV-amide [GF-17d3]
- Activity against S. aureus USA300 [6]: not active
- Activity against E. coli in the presence of chymotrypsin [7]: active
